This is an account of results in ChEMBL document CHEMBL1146509, “Periconicins, two new fusicoccane diterpenes produced by an endophytic fungus Periconia sp. with antibacterial activity” (2004).

One assay deals with Bacillus subtilis. The assay can be described thus: Antibacterial activity against Bacillus subtilis ATCC 6633 after 24 hrs by twofold microtiter broth dilution method. In kind it is functional. The procedure, abridged: (§1)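 Two-fold serial dilutions in DMSO added to standard methods (SM) broth in 96-well plates, final 0.5% DMSO; wells inoculated from overnight culture at 10^5 CFU/mL; incubated 37 °C for 24 h; MIC taken as lowest concentration with no visible growth. Strains from ATCC or Institute for Fermentation, Osaka stock collections.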

The subject of assay [1] is Staphylococcus epidermidis. The assay is described as follows: Antibacterial activity against Staphylococcus epidermidis ATCC 12228 after 24 hrs by twofold microtiter broth dilution method. In kind it is functional. Put shortly: as §1
The subject of a further assay is Micrococcus luteus. The assay can be described thus: Antibacterial activity against Micrococcus luteus IFO 12708 after 24 hrs by twofold microtiter broth dilution method. It counts as functional. Put shortly: as §1
In another assay the test system is Escherichia coli. The assay is described as follows: Antibacterial activity against Escherichia coli ATCC 25922 after 24 hrs by twofold microtiter broth dilution method. In kind it is functional. Put shortly:
as §1

In a further assay the test system is Staphylococcus aureus. The assay is described as follows: Antibacterial activity against Staphylococcus aureus ATCC 6538p after 24 hrs by twofold microtiter broth dilution method. It counts as functional. The procedure, abridged: as §1
Another assay relates to Proteus vulgaris. The assay is described as follows: Antibacterial activity against Proteus vulgaris ATCC 3851 after 24 hrs by twofold microtiter broth dilution method. In kind it is functional. Put shortly:
as §1

The next assay has as its system Klebsiella pneumoniae. The assay is described as follows: Antibacterial activity against Klebsiella pneumoniae IFO 13541 after 24 hrs by twofold microtiter broth dilution method. It counts as functional. The procedure, abridged:
as §1

In a further assay the test system is Salmonella typhimurium. The assay can be described thus: Antibacterial activity against Salmonella typhimurium ATCC 14028 after 24 hrs by twofold microtiter broth dilution method. It counts as functional, Salmonella enterica subsp. enterica serovar Typhimurium. The procedure, abridged:
as §1

Setting [2] is: Salmonella enterica, ATCC 14028, 24 h.

Values after ≈ are worked out from the molar mass of the structure shown.

Take `CC(CO)C1=C2C/C=C(/C=O)[C@@H]3C(=O)[C@@H](O)[C@@H](C)[C@H]3C[C@]2(C)CC1` (some centres undefined) [PERICONICIN B]: the MIC in the assay with Bacillus subtilis (ATCC 6633, 24 h) was 25 µg/mL (≈ 75.2 µM); in assay [1] (ATCC 12228, 24 h), 100 µg/mL (≈ 301 µM); in the assay on Micrococcus luteus (IFO 12708, 24 h), over 100 µg/mL; in the assay with Escherichia coli (ATCC 25922, 24 h) it was over 100 µg/mL; against Staphylococcus aureus it was 50 µg/mL (≈ 150 µM); in the assay on Proteus vulgaris (ATCC 3851, 24 h), 50 µg/mL (≈ 150 µM). Also, the MIC is 25 µg/mL (≈ 75.2 µM) with Klebsiella pneumoniae (IFO 13541, 24 h) and 50 µg/mL (≈ 150 µM) against Salmonella typhimurium (setting [2]).
Regarding `CC(C)C1=C2C/C=C(/C=O)[C@@H]3C(=O)[C@@H](O)[C@@H](C)[C@H]3C[C@]2(C)CC1` [PERICONICIN A], the MIC in the assay on Bacillus subtilis (ATCC 6633, 24 h) worked out at 3.12 µg/mL (≈ 9.86 µM); in assay [1] (ATCC 12228, 24 h), 12.5 µg/mL (≈ 39.5 µM); in the assay on Micrococcus luteus (IFO 12708, 24 h), 25 µg/mL (≈ 79 µM); with Escherichia coli (ATCC 25922, 24 h), 100 µg/mL (≈ 316 µM); with Staphylococcus aureus, 12.5 µg/mL (≈ 39.5 µM); against Proteus vulgaris (ATCC 3851, 24 h), 6.25 µg/mL (≈ 19.8 µM). Moreover, the MIC was 3.12 µg/mL (≈ 9.86 µM) against Klebsiella pneumoniae (IFO 13541, 24 h) and 6.25 µg/mL (≈ 19.8 µM) against Salmonella typhimurium (setting [2]).
Turning to GENTAMICIN, the MIC against Bacillus subtilis is 3.12 µg/mL; in assay [1], 3.12 µg/mL; against Micrococcus luteus it was 6.25 µg/mL; with Escherichia coli, 1.56 µg/mL; against Staphylococcus aureus, 3.12 µg/mL; against Proteus vulgaris it was 6.25 µg/mL. The MIC was 12.5 µg/mL against Klebsiella pneumoniae and 3.12 µg/mL in the assay with Salmonella typhimurium (Salmonella enterica subsp. enterica serovar Typhimurium).
